{"data": "Results gathered from unrelated publications", "target": "Serine/threonine-protein kinase DCLK1 (DCLK1, Homo sapiens, UniProt O15075)", "technique": "competition with immobilised ligand", "One construct used (O15075 1-740)": "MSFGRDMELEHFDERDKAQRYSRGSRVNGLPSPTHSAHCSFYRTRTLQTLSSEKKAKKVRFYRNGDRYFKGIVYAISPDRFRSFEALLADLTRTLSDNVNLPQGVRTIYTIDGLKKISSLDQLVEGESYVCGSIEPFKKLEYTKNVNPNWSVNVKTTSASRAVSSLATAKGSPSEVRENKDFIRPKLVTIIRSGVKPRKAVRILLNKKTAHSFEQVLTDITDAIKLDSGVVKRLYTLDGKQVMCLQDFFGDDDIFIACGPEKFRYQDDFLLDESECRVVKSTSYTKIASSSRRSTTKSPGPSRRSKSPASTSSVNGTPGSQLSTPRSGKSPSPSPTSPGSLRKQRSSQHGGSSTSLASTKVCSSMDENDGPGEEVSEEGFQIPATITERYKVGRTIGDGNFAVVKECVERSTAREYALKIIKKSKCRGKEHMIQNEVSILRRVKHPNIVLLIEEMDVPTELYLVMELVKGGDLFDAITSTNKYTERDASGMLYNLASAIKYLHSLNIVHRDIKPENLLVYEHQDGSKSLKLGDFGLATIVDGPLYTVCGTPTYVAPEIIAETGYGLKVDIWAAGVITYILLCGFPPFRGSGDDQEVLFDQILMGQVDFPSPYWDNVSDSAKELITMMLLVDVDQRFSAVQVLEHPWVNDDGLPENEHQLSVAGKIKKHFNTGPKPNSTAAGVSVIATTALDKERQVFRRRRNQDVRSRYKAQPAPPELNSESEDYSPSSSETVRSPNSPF", "note": "Lines come from different studies, so protocols differ."}
{"SMILES": "COc1cnc(Nc2cccc(S(N)(=O)=O)c2)nc1N1CCN(c2ccccc2)CC1", "test": "binding", "conditions": "1 µM", "remaining binding [%]": 92}
{"SMILES": "N[C@@H]1CCN(c2nccc(-c3cnn4ncccc34)n2)C1", "test": "binding", "conditions": "1 µM", "remaining binding [%]": 70}
{"SMILES": "COc1cc(N2CCN(C)CC2)ccc1Nc1ncc2c(n1)N(C)c1ccccc1C(=O)N2CC(F)(F)F", "test": "binding", "conditions": "1 µM", "remaining binding [%]": "< 10"}
{"SMILES": "O=C(N1CCS(=O)(=O)CC1)N1C[C@H](c2ccc(OC(F)(F)F)cc2)C[C@H](c2nc(C3CC3)no2)C1", "test": "cell-free assay", "conditions": "1 µM", "remaining binding [%]": 100}
{"SMILES": "Cc1cc(-c2cc(C(F)(F)F)ccc2O[C@H]2C[C@@]2(CNS(=O)(=O)c2ccc([N+](=O)[O-])cc2)c2ccc(F)cc2F)[nH]n1", "test": "cell-free assay", "conditions": "0.3 µM", "remaining binding [%]": 32}
{"SMILES": "CCN1CCN(Cc2ccc(C(=O)Nc3ccc(C)c(Oc4ccc5c(c4)CC(=O)N5)c3)cc2C(F)(F)F)CC1", "test": "binding", "conditions": "1 µM", "remaining binding [%]": 88}
{"SMILES": "Cc1c(NC(=O)c2cc(C(N)=O)nc3cc(F)ccc23)c(C(F)(F)F)nn1Cc1ccc(C#N)cc1", "test": "cell-free assay", "conditions": "1 µM", "remaining binding [%]": 85}
{"SMILES": "CN(C)c1nccc(-c2cnc3ncccn23)n1", "test": "binding", "conditions": "1 µM", "remaining binding [%]": 61}
{"SMILES": "COCCOc1nc(-c2ccc(Cl)nc2)nc2c1CN(C(=O)c1ncn3ccccc13)CC2", "test": "cell-free assay", "conditions": "0.1 µM", "remaining binding [%]": 100}
{"SMILES": "CN(CCCC(F)(F)F)c1nccc(-c2cnn3ncccc23)n1", "test": "binding", "conditions": "1 µM", "remaining binding [%]": 90}
{"SMILES": "CCC(=N\\O)/C(C)=C/c1ccc(F)cc1", "test": "cell-free assay", "conditions": "1 µM", "remaining binding [%]": 93}
{"SMILES": "C[C@@H]1CCN(c2nccc(-c3cnn4ncccc34)n2)C1", "test": "binding", "conditions": "1 µM", "remaining binding [%]": 84}
{"SMILES": "Nc1c(C(=O)NCc2ccc(C(=O)NCCCC3CCCCC3)cc2)cnn1-c1ccccc1", "test": "cell-free assay", "conditions": "0.1 µM", "remaining binding [%]": 100}
{"SMILES": "c1cnn2ncc(-c3ccnc(N4CCC45COC5)n3)c2c1", "test": "binding", "conditions": "1 µM", "remaining binding [%]": 82}
{"SMILES": "Cc1cnc(Nc2ccc(C(=O)N3CCC(N4CCCC4)CC3)cc2)nc1-c1cc2ccccc2s1", "test": "binding", "conditions": "1 µM", "remaining binding [%]": 68}
{"SMILES": "COc1ccc2cc(OCC3(C(=O)O)CN(C(=O)c4ccc(F)cc4)C3)ccc2c1", "test": "cell-free assay", "conditions": "1 µM", "remaining binding [%]": 100}
{"SMILES": "O=C(NCCCN1CCOCC1)c1ccc(Nc2nccc(-c3cc4ccccc4s3)n2)cc1", "test": "binding", "conditions": "1 µM", "remaining binding [%]": 88}
{"SMILES": "O=C(Nc1c[nH]nc1C(=O)NC1CCNCC1)c1cc(F)cc(F)c1", "test": "binding", "conditions": "1 µM", "remaining binding [%]": 79}
{"SMILES": "c1cncc(-c2cccc(Nc3nccc(NC4CCCCC4)n3)c2)c1", "test": "binding", "conditions": "10 µM", "remaining binding [%]": 92}
{"SMILES": "CC(=O)Nc1c(C(C)=O)c(=O)n(C)c2nc(-c3ccc(Cl)cc3Cl)c(-c3ccc(Cl)cc3)cc12", "test": "cell-free assay", "conditions": "1 µM", "remaining binding [%]": 100}
{"SMILES": "COc1ccnn2ncc(-c3ccnc(N(C)C)n3)c12", "test": "binding", "conditions": "1 µM", "remaining binding [%]": 80}
{"SMILES": "CNC(=O)[C@@H]1CC[C@@H](n2c(-c3ccc4cnccc4c3)nc3ccc(C(=O)NCc4cccc(C(N)=O)c4)cc32)C1", "test": "binding", "conditions": "1 µM", "remaining binding [%]": 85}
{"SMILES": "O=C(c1ccc(Nc2ncc(Cl)c(-c3ccc(Cl)s3)n2)cc1)N1CCC(N2CCCC2)CC1", "test": "binding", "conditions": "1 µM", "remaining binding [%]": 69}
{"SMILES": "CNCc1ccccc1-c1csc([C@H](C)Nc2nc(C)nc3cc(OC)c(OC)cc23)c1", "test": "cell-free assay", "conditions": "1 µM", "remaining binding [%]": 87}
{"SMILES": "C[C@@H]1CN(c2ccc3ncc(-c4ccc5[nH]nc(C6CC6)c5c4)n3n2)C[C@H](C)O1", "test": "binding", "conditions": "50 nM", "remaining binding [%]": 84}
